Kir21 block – Kir2.1 (mouse) channel inhibition; HEK293-Kir2.1, FluxOR thallium flux fluorescence; hits give low values; B-score at 10 µM; hit rate 0.85% among 310,000;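 active = fluorescence ratio B-score at or below minus 3 SD of library scores, with starting-brightness B-score within 2 SD, cut at about -4.2 in these data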;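 note: channel flux triggered by added potassium and thallium sulfate stimulus; B-score of peak minus minimum fluorescence over baseline after thallium stimulus; more negative B-score means stronger Kir2.1 block with less thallium influx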
KCNQ1 inh – human KCNQ1 channel inhibition. B-score at 10 µM. hit rate 1.3% among 310,000. AID 2642. CHO-K1 KCNQ1, FluxOR thallium flux fluorescence; hits give high values;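 active = compounds whose thallium flux B-score, printed positive for inhibition, exceeds three library SD while starting fluorescence stays within three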;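 note: channel opened by potassium depolarization with thallium stimulus after 20 min compound exposure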
Target sequence (P51787 whole entry, looked up): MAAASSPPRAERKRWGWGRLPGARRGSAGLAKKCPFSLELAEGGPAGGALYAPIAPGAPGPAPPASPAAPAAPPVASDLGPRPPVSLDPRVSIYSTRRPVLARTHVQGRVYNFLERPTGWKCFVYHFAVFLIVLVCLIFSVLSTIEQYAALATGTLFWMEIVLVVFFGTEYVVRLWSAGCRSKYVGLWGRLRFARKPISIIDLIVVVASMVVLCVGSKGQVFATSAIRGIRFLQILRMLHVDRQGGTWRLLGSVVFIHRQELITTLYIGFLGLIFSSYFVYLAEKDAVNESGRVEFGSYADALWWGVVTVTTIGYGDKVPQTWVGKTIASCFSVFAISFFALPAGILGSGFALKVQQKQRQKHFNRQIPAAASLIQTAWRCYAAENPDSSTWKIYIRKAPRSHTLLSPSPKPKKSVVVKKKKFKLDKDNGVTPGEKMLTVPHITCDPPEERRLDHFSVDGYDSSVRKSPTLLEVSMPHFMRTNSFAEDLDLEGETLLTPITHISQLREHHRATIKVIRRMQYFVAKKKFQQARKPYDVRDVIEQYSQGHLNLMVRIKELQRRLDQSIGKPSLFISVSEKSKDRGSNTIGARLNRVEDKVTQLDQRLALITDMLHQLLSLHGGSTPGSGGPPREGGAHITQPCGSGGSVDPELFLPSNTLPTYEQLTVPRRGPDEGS
KCNK3 block – human KCNK3 channel inhibition, primary screen; O14649; CHO-KCNK3 thallium flux, FluxOR fluorescence; hits give low values; B-score at 10 µM; hit rate 0.84% among 340,000; AID 602410;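 active = B-score under library mean minus 4 SD, starting fluorescence ratio at most library mean plus 5 SD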;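 note: more negative B-score means stronger inhibition of thallium flux through KCNK3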
KCNK9 inh – blocks the human KCNK9 two-pore domain potassium channel; Q9NPC2; HEK293 KCNK9, FluxOR thallium flux fluorescence; hits give low values; B-score at 10 µM; hit rate 1.2% among 310,000;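 active = ratio B-score over 3 SD below the library mean, with starting fluorescence within 5 SD of its mean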;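 note: negative B-score means less thallium flux so channel inhibition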
KCNQ1 pot – potentiators or activators of human KCNQ1 potassium channel; P51787; CHO-K1 KCNQ1, thallium flux FluxOR fluorescence; hits give high values; B-score at 10 µM; hit rate 0.35% among 310,000; AID 2648;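 active = fluorescence ratio B-score, a plate-corrected score, at least three library SD, with initial intensity B-score within 5 SD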
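Doses: Single concentration per compound, DMSO matched to controls | Test system: KCNQ1-transfected CHO-K1 cells | Timing: 90 min dye loading and 20 min compound exposure, both at room temperature | Measured by: Kinetic FluxOR thallium fluorescence, 10-s 1-Hz baseline, 110-s post-stimulus read | Medium: Assay buffer with matched DMSO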
hERG rescue – hERG (human) protection from proarrhythmic block. hit rate 0.51% among 310,000. CHO-hERG, FluxOR thallium flux, dofetilide IC70 present. activation (rescue from dofetilide block), less the hit threshold, % at 10 µM;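 active = activation above the mean of controls blocked by dofetilide plus 5 SD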;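 note: thallium influx through hERG after potassium depolarization seen as dye fluorescence rise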
KCNK9 inh conf – confirmation of human KCNK9 potassium channel inhibitors | inhibition, % at 10 µM | shares compounds with KCNK9 inh | HEK293 KCNK9 cells, FluxOR thallium flux fluorescence | hit rate 43% among 4,900;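 active = thallium signal inhibited by more than 5 SD of the compound-free buffer control wells, on both duplicate plates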;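 note: 0% = assay buffer control wells without compound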
Kir21 sel – mouse Kir2.1 off-target activity of KCNK9 modulators; shares compounds with KCNK9 inh; Kir2.1 cells, FluxOR thallium flux fluorescence; inhibition, % at 10 µM; hit rate 4% among 4,900;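 active = thallium signal drop more than 5 SD beyond the mean of the no-compound control wells, seen in both duplicate plates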;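 note: signal is fluorescence rise after thallium addition divided by baseline fluorescence; plate controls were assay buffer only for no effect and full block by chlorpromazine control for full effect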
HEK293 Tl ctr – second counter-screen for KCNK9 modulators: effect in non-induced cells; shares compounds with KCNK9 inh; inhibition, % at 10 µM; non-induced KCNK9-HEK293, FluxOR thallium flux; hit rate 40% among 4,900; AID 492997;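 active = thallium signal drop beyond 5 SD of the untreated control mean, on both duplicate plates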;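 note: plate controls were buffer only IC0 wells for no effect and SID17386958 at its maximal inhibitory level for full effect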
* = called active by the depositor; i = inactive; / = not tested or not shown. Most compounds without a hit are left out; they make up all but 3.7% or so of the library.

SMILES	Kir21 block	KCNQ1 inh	KCNK3 block	KCNK9 inh	KCNQ1 pot	hERG rescue	KCNK9 inh conf	Kir21 sel	HEK293 Tl ctr
Cc1cccc(OCCn2c(-c3ccco3)nc3ccccc32)c1	-1.9	i	i	-10*	i	-18	30%*	i	34%*
COc1ccc(OC)c(-c2oc3ccccc3c(=O)c2O)c1	0.64	i	i	i	i	-8	/	/	/
O=C(O)CN1C(=O)/C(=C\c2cc(Br)ccc2OCc2ccccc2Cl)SC1=S	0.76	i	i	i	i	-10	/	/	/
COc1ccccc1C1CCN(Cc2ccc3ccccc3c2)CC1	-1.5	i	i	i	i	-20	i	28%*	i
COc1ccc(C(=O)N/N=C/c2ccc(OC)c(CN3CCN(c4ccc(F)cc4)CC3)c2)cc1	1	i	i	i	i	-22	i	i	i
O=C(/C=C/c1ccc(F)cc1)NC(=S)NNC(=O)[C@H]1C[C@@H]1c1ccccc1	1.2	i	i	i	i	-6	/	/	/
CCSc1nc2ccccc2n1C(=O)c1ccc(S(=O)(=O)N2CCCCCC2)cc1	1.9	i	i	i	i	-7	i	i	i
O=C(O)C(Cc1ccccc1)N1C(=O)/C(=C/c2cccnc2)SC1=S (stereo not drawn)	-0.04	i	i	i	i	-8	/	/	/
COCCNC(=O)C12CC3CC(C1)CC(c1ccccc1)(C3)C2	-0.04	i	i	i	i	-9	/	/	/
C/C(=C/c1ccccc1)C(=O)N1CCN(c2ccccc2F)CC1	0.63	i	i	i	i	-2	/	/	/
COc1cc(/C=C2\SC(=S)N(NS(=O)(=O)c3ccc(C)cc3)C2=O)ccc1O	-0.05	i	i	i	i	-27	/	/	/
CC1CC(C)CN(S(=O)(=O)c2ccc(NC(=O)C3COc4ccccc4O3)cc2)C1 (stereo not drawn)	-0.25	i	i	i	i	-6	i	i	i
CC(C)C(=O)N1CCN(c2ccccc2NC(=O)c2ccc(C#N)cc2F)CC1	-1.1	i	i	i	i	-20	i	i	i
CCCCC(=O)NCCc1cc2c(OC)ccc(OC)c2[nH]c1=O	-1.1	i	i	i	i	-10	i	i	i
COc1ccccc1/C=C(/C(=O)OCC(=O)Nc1ccccc1C(C)C)c1ccccc1	0.14	i	i	-9.5*	i	-5	51%*	i	39%*
COc1ccccc1CCn1c(N)cc(=O)[nH]c1=O	1.4	i	i	i	i	-7	/	/	/
COc1ccc(C(=O)c2cccc(C(=O)c3ccc(OC)c(C)c3)c2)cc1C	-0.08	i	i	i	i	-10	i	i	i
CN(c1ccc(OCC(=O)OCC(=O)Nc2ccc(F)cc2)cc1)S(=O)(=O)c1ccc(Cl)cc1	-0.06	i	i	i	i	-3	/	/	/
Cn1c(=O)[nH]c(=O)c2c1nc(NCCN)n2CCOc1ccccc1	-0.27	i	i	i	i	-6	/	/	/
O=C(c1ccco1)N1CCCC(N2CCN(c3cccc(C(F)(F)F)c3)CC2)C1 (stereo not drawn)	0.66	i	i	i	i	-18	i	i	i
CCOC(=O)C1=C(C)N=C2SCCC(=O)N2[C@@H]1/C=C/c1ccccc1	-0.06	i	i	i	i	-10	/	/	/
CCOc1ccccc1NC(=O)CSc1nnc(-c2ccccc2Cl)n1Cc1ccco1	-2.2	i	i	-10*	i	-7	53%*	i	36%*
O=[N+]([O-])c1ccc(Cl)c(S(=O)(=O)N2CCCCCC2)c1	-0.02	i	i	-11*	i	-8	i	i	24%*
COc1ccc(-c2csc(Nc3ccc(S(=O)(=O)Nc4cc(C)on4)cc3)n2)cc1C	-0.64	i	i	-8.7*	i	-38	56%*	i	i
Cc1cccc(C(=O)N2CCCC(N3CCN(c4cccc(Cl)c4)CC3)C2)n1 (stereo not drawn)	-2.2	i	i	i	i	-10	i	i	i
SMILES	Kir21 block	KCNQ1 inh	KCNK3 block	KCNK9 inh	KCNQ1 pot	hERG rescue	KCNK9 inh conf	Kir21 sel	HEK293 Tl ctr
COc1ccc(OCc2cc(C(=O)N(C)CC3CCCCO3)no2)c(Cl)c1 (stereo not drawn)	-2.6	i	i	i	i	-8	/	/	/
C=CCn1cnc2scc(-c3ccc(C)c(C)c3)c2c1=O	-1	i	i	i	i	-4	i	i	i
O=C(C/C=N\OCc1ccc([N+](=O)[O-])cc1)Nc1ccc(Br)cc1	0.69	i	i	i	i	-1	/	/	/
c1ccc(-c2ccc(CNC3CC3)cc2)cc1	0.55	i	i	i	i	-8	/	/	/
CN(C(=O)c1cccc(NC(=O)Cc2ccc(NC(=O)C3CCCN(C(=O)C4CCCCC4)C3)cc2)c1)C1CCCCC1 (stereo not drawn)	/	/	i	/	/	/	/	/	/
Cc1ccc(N=c2ssnc2Cl)cc1	0.09	i	i	i	i	-14	/	/	/
CC1CC(C)CN(C(=O)c2ccc3c(c2)N(Cc2ccccc2)CCS3)C1 (stereo not drawn)	-1.5	i	-12*	-8.2*	i	-7	51%*	i	34%*
COc1ccc(-c2noc(CN3CCC(Cc4ccccc4)CC3)n2)cc1	0.63	i	i	i	i	-10	i	i	i
CC(=O)N1c2ccc(S(=O)(=O)N3CCC(C(=O)Nc4cccc(C(F)(F)F)c4)CC3)cc2CC1C (stereo not drawn)	-0.04	i	i	i	i	-14	/	/	/
CCOc1ccc(NC(=O)CN(c2cc(C)cc(C)c2)S(=O)(=O)c2c(C)noc2C)cc1	0	i	i	i	i	-2	/	/	/
O=Cc1cc(Cl)ccc1OCCN1CCC(Cc2ccccc2)CC1	-4.8*	i	i	i	i	-26	i	i	i
O=C(NC1CCN(Cc2ccccc2)CC1)c1ccccc1Cl	0.85	i	i	i	i	-9	/	/	/
CCC(=O)N(C(=O)CC)N1CCN(c2ccncc2S(=O)(=O)N2CCCCC2)CC1	-1.6	i	i	-9.3*	i	-11	42%*	i	42%*
Cc1cc(C(=O)CSc2nnc(N)s2)c(C)n1Cc1cccs1	0.73	i	i	i	i	-9	/	/	/
